Measurements as given in ChEMBL document CHEMBL4190282, “The Conjugated Double Bond of Coniferyl Aldehyde Is Essential for Heat Shock Factor 1 Mediated Cytotoprotection” (J Nat Prod, 2017).
Active and inactive are the calls of the source. The rule behind the calls is not given here.

How the values were obtained:
[1] = test system: L132; assay: Cytoprotective activity against paclitaxel-induced caspase3 cleavage in human L-132 cells at 3 uM pretreated for 1 hr followed by paclitaxel addition measured after 24 hrs by immunoblotting analysis; type: functional, cell-based
Outline: (§1)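 Human embryonic lung L132 cells in RPMI with 10% FBS. 1 h pretreatment at 3 μM, then 0.5 μM paclitaxel or 20 μM cisplatin for 24 h, or 10 Gy 137Cs γ-rays (3.81 Gy/min) for 48 h. Cleaved PARP and caspase-3 immunoblotted (ECL); bands normalized to loading control, fold-change vs negative control, ≥3 independent experiments.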

[2] = target: T1, Heat shock factor protein 1 (Homo sapiens) (UniProt Q00613); assay: Activation of HSF1 in human L132 cells assessed as increase in HSP25 mRNA expression at 3 uM after 12 hrs by RT-PCR analysis; type: cell-based
T1 sequence (whole entry): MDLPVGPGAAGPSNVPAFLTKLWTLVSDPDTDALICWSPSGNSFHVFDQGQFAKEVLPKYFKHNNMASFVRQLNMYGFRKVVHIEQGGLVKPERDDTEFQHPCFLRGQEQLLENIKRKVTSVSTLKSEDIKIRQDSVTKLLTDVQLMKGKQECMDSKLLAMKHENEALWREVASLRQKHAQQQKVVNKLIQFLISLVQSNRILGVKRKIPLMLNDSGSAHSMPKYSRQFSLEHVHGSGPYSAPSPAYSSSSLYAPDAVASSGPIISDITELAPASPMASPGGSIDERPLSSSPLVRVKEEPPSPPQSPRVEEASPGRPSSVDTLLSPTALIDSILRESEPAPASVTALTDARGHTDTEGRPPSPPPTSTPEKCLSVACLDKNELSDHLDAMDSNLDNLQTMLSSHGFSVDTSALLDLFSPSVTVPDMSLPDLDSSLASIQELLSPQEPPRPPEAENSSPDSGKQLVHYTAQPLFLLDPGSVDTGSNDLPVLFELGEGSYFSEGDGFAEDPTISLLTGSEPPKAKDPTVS
Outline: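 L132 human lung fibroblasts treated 12 h at 3 μM; hsp27 and hsp70 mRNA measured by RT-PCR under the same conditions as immunoblotting. Celastrol 1 μM positive control.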

[3] = test system: L132; assay: Cytotoxicity against human L-132 cells assessed as reduction in cell viability up to 20 uM after 24 hrs by MTT assay; type: cell-based; conditions: l132, 24 h
Outline: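 L132 cells treated 24 h at indicated doses up to 20 μM. MTT (5 mg/mL in PBS) 4 h at 37 °C, formazan dissolved in DMSO, absorbance at 540 nm converted to cell number via calibration curve. Celastrol positive control.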

[4] = test system: L132; assay: Cytoprotective activity against cisplatin-induced caspase3 cleavage in human L-132 cells at 3 uM pretreated for 1 hr followed by cisplatin addition measured after 24 hrs by immunoblotting analysis; type: functional, cell-based; outline: as §1
[5] = test system: MEF; assay: Cytoprotective activity against paclitaxel-induced caspase3 cleavage in HSF1 deficient MEF at 3 uM pretreated for 1 hr followed by paclitaxel addition measured after 24 hrs by immunoblotting analysis; type: functional, cell-based; conditions: Mus musculus
Outline: (§2)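 HSF1+/+ or HSF1−/− MEFs in DMEM with heat-inactivated 10% FBS, nonessential amino acids, glutamine, HEPES, 37 °C, 5% CO2. 1 h pretreatment at 3 μM, then 0.5 μM paclitaxel or 20 μM cisplatin for 24 h, or 10 Gy 137Cs γ-rays (3.81 Gy/min) for 48 h. Cleaved PARP and caspase-3 immunoblotted; bands normalized to loading control, fold-change vs negative control, ≥3 independent experiments.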

[6] = test system: MEF; assay: Cytoprotective activity against cisplatin-induced PARP cleavage in HSF1 deficient MEF at 3 uM pretreated for 1 hr followed by cisplatin addition measured after 24 hrs by immunoblotting analysis; type: functional, cell-based; conditions: Mus musculus; outline: as §2
[7] = test system: Mus musculus; assay: Protection against IR-induced bone marrow damage in ICR mouse at 10 mg/kg, ip administered once before and three times after 4.5 Gy irradiation measured after 9 days by hematoxylin and eosin staining based assay; type: functional, organism-based
Outline: (§3)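 Female ICR mice (5–6 weeks) given 4.5 Gy whole-body IR, dosed ip at 10 mg/kg once before and three times after IR; 5 per group, sacrificed day 9. BM cellularity from H&E (hematopoietic cells per 200×200 μm area); peripheral WBC, lymphocytes, neutrophils; Ki67 IHC counted in five fields per femur; relative spleen weight vs control. Means ± SD, Student's t test.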

[8] = test system: Mus musculus; assay: Protection against IR-induced reduction in circulating WBCs in ICR mouse at 10 mg/kg, ip administered once before and three times after 4.5 Gy irradiation measured after 9 days; type: functional, organism-based; outline: as §3
[9] = target: T1, Heat shock factor protein 1 (Homo sapiens); assay: Activation of HSF1 in human L132 cells assessed as increase in HSP27 protein levels at 3 uM by immunoblotting analysis; type: cell-based; conditions: TDE = time-dependent effect
Outline: (§4)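 L132 cells treated at 3 μM for 12 h, or at various doses for 12 h, or at 3 μM over a time course. Lysates resolved by SDS-PAGE, blotted to nitrocellulose, milk-blocked, primary antibodies 18 h at 4 °C, ECL detection. HSP27, HSP70 and Ser326-phospho-HSF1 bands normalized to loading control; ≥3 independent experiments; celastrol 1 μM positive control.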

[10] = target: T1, Heat shock factor protein 1 (Homo sapiens); assay: Activation of HSF1 in human L132 cells assessed as increase in HSP27 protein levels after 12 hrs by immunoblotting analysis; type: cell-based; outline: as §4

SMILES | Activity [1] | Activity [2] | Activity [3] | Activity [4] | Activity [5] | Activity [6] | Activity [7] | Activity [8] | Activity [9] | Activity [10]
COc1cc(/C=C/CO)ccc1O [CONIFERYL ALCOHOL] | Active | Active | Non-Toxic | Active | inactive | inactive | Active | Active | Tde | 
COc1cc(/C=C/C=O)ccc1O [CONIFERYL ALDEHYDE] | Active | Active | Non-Toxic | Active | inactive | inactive | Active | Active |  | Dose-dependent effect
